Reference: ChEMBL document CHEMBL1139646, “Sialyl Lewis(x) analogs based on a quinic acid scaffold as the fucose mimic” (Bioorg Med Chem Lett, 2005)
Activity calls are given as the source filed them. The calls are words filed in the database; no cut-off is given here.

Assays:
Assay type in all cases: cell-based
[1] = target: T1, P-selectin (Homo sapiens) (UniProt P16109); test: Inhibition of HL-60 cell adhesion to recombinant human Selectin P at 50 mM
T1 sequence (whole entry): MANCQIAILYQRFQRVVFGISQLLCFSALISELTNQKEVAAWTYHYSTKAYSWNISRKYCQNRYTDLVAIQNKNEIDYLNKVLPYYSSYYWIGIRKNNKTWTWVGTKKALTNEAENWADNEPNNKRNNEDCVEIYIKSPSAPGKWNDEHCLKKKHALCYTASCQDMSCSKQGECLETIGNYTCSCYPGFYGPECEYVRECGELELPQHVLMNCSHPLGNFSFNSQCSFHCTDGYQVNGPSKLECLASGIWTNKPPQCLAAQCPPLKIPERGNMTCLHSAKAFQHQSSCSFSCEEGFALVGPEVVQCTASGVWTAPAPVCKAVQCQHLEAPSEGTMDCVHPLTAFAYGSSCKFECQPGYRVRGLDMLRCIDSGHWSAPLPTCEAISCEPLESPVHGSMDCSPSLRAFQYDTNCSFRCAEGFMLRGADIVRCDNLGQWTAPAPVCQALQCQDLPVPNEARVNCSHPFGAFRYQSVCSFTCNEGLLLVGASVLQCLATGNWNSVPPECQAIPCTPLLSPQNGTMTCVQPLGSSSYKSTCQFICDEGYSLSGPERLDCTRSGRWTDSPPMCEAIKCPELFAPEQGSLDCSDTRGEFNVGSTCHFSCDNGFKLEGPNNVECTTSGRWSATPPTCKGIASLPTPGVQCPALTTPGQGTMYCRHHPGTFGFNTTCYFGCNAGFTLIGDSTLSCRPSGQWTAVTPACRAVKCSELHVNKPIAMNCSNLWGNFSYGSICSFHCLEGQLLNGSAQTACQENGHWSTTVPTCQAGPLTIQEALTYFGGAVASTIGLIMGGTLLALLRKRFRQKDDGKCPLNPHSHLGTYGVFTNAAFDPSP

E-selectin = target: T2, E-selectin (Homo sapiens, UniProt P16581); test: Inhibition of HL-60 cell adhesion to recombinant human Selectin E
T2 sequence (P16581 whole entry): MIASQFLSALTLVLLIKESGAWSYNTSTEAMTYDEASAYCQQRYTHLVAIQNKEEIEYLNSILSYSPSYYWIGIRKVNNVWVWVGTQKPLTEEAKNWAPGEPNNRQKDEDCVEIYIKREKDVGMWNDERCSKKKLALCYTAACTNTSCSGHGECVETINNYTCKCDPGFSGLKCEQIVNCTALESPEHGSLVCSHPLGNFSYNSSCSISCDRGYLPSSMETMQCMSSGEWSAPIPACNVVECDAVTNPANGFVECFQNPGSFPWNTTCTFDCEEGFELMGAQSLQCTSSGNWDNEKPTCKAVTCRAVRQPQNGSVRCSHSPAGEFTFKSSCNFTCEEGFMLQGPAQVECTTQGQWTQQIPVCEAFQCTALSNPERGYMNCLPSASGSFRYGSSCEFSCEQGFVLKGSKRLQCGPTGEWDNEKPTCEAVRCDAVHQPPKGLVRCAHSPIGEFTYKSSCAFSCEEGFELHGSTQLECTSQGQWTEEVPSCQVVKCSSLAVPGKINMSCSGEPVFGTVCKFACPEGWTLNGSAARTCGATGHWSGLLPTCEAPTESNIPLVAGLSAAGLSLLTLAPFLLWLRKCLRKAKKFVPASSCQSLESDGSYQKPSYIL
In short: (§1)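 Recombinant human E- or P-selectin was coated in DPBS at 3 µg/mL (150 ng per well) for 3 h and blocked 1 h with DPBS/1% BSA. Inhibitor, diluted from 10 mM DPBS stock into Hanks'/20 mM Hepes pH 7.2–7.4/0.2% glucose/1% BSA, was added with 10^5 HL-60 cells for 15 min at room temperature, then washed with CaCl2-containing buffer. Bound cells were lysed and myeloperoxidase was read with o-phenylenediamine/H2O2 for 1 h at A492. Percent inhibition is relative to the no-inhibitor control.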

[2] = target: T3, E-selectin (Homo sapiens) (UniProt P16581); test: Inhibition of HL-60 cell adhesion to recombinant human Selectin E at 50 mM; in short: as §1
T3 sequence (whole entry): T2 sequence (P16581 whole entry)

P-selectin [3] = target: T4, P-selectin (Homo sapiens, UniProt P16109); test: Inhibition of HL-60 cell adhesion to recombinant human Selectin P; in short: as §1
T4 sequence (P16109 whole entry): T1 sequence (whole entry)

[4] = target: T3, E-selectin (Homo sapiens); test: Inhibition of HL-60 cell adhesion to recombinant human Selectin E at 50 mM; Not active up to 100 mM; in short: as §1
[5] = target: T1, P-selectin (Homo sapiens); test: Inhibition of HL-60 cell adhesion to recombinant human Selectin P at 50 mM; Not active up to 100 mM; in short: as §1
P-selectin [6] = target: T4, P-selectin; test: Inhibition of HL-60 cell adhesion to recombinant human Selectin P; Not active up to 100 mM; in short: as §1

SMILES	inhibition [1] [%]	IC50 (E-selectin; read-out: IC50) [mM]	inhibition [2] [%]	IC50 (P-selectin [3]) [mM]	inhibition [4]	IC50 (E-selectin; hl-60)	inhibition [5]	IC50 (P-selectin [6])
O=C(O)[C@H](CO)NC(=O)[C@]1(O)C[C@@H](O)[C@@H](O)[C@H](O)C1	88	> 50	46	19.5				
O=C(O)[C@]1(O)C[C@@H](O)[C@@H](O)[C@H](O)C1 [QUINIC ACID]					inactive	Not Active	inactive	Not Active
C[C@H](NC(=O)[C@]1(O)C[C@@H](O)[C@@H](O)[C@H](O)C1)C(=O)O	8	> 50	30	> 50				
O=C(O)CCCNC(=O)[C@]1(O)C[C@@H](O)[C@@H](O)[C@H](O)C1	83	> 50	40	40				
O=C(O)CC[C@H](NC(=O)[C@]1(O)C[C@@H](O)[C@@H](O)[C@H](O)C1)C(=O)O	86	> 50	43	21				
O=C(O)CNC(=O)[C@]1(O)C[C@@H](O)[C@@H](O)[C@H](O)C1	38	> 50	38	> 50				

More lines, now with the values ahead:

inhibition [1] [%]	IC50 (E-selectin; read-out: IC50) [mM]	inhibition [2] [%]	IC50 (P-selectin [3]) [mM]	inhibition [4]	IC50 (E-selectin; hl-60)	inhibition [5]	IC50 (P-selectin [6])	SMILES
92	> 50	44	19					CCC(C)[C@H](NC(=O)[C@]1(O)C[C@@H](O)[C@@H](O)[C@H](O)C1)C(=O)O (some centres not stated)
14	> 50	31	> 50					O=C(O)CCCCCNC(=O)[C@]1(O)C[C@@H](O)[C@@H](O)[C@H](O)C1
